The values that follow come from ChEMBL document CHEMBL1629499, “Synthesis, crystal structure and biological evaluation of novel 2-(5-(hydroxymethyl)-3-phenyl-1H-pyrazol-1-yl)-1-phenylethanol derivatives” (Eur J Med Chem, 2010).

Calls of active or inactive are those of the source. The rule behind the calls is not given here.

What all share (assay type): functional, cell-based
Assay [1] relates to A549. Nature of the assay: Anticancer activity against human A549 cells assessed as cell viability at 60 uM after 48 hrs by phase contrast microscopy. The method, boiled down: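 A549 lung cancer cells grown in RPMI 1640 with 10% bovine calf serum and 80 U/ml gentamicin at 37 °C, 5% CO2, seeded at 6250/cm². After 48 h exposure, cells inspected by phase contrast microscopy for morphology and cell number.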

Assay [2] concerns A549. Kind of assay: Cell cycle arrest in human A549 cells assessed as accumulation in G1 phase at 60 uM after 48 hrs using propidium iodide staining by flow cytometry (reference value: 22%). A general note: A flow cytometer gives signals particle by particle.
Assay [3] concerns A549. Nature of the assay: Induction of apoptosis in human A549 cells assessed as morphological changes at 60 uM after 48 hrs by Hoechst 33258 staining-based fluorescence microscopy. In outline: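 A549 cells exposed 48 h, stained with Hoechst 33258 and examined by fluorescence microscopy for chromatin condensation and nuclear DNA fragmentation.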
The test system of assay [4] is A549. Kind of assay: Anticancer activity against human A549 cells assessed as upregulation of LC3-2 expression at 60 uM after 48 hrs by Western blot analysis. In outline: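 After 48 h treatment, A549 cells washed in ice-cold PBS and lysed in 0.5% SDS buffer (25 mM Tris-HCl pH 7.5, EDTA, NaCl, PMSF, protease inhibitors). Protein measured by Bradford. Equal protein run on 15% SDS-PAGE, transferred to PVDF, probed overnight at 4 °C with primary antibody, β-actin as loading control. HRP secondary, chemiluminescent detection on film, bands quantified by densitometry.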
In general terms: A western blot detects proteins with antibodies after separation by electrophoresis.

Assay [5] relates to A549. Nature of the assay: Induction of necrosis in human A549 cells assessed as LDH release at 60 uM after 48 hrs. In outline:
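LDH activity measured in culture medium of A549 cells after 48 h exposure and compared with control cells.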
Background: Release of lactate dehydrogenase indicates damage to the cell membrane.

Turning to `OCc1cc(-c2ccc(Cl)cc2)nn1CC(O)c1ccccc1` (stereo unspecified), in the assay with A549 [1], the outcome was inactive. Take `COc1ccc(-c2cc(CO)n(CC(O)c3ccc(Cl)cc3)n2)cc1` (stereo unspecified): the result in the assay with A549 [2], in the assay with A549 [3] and with A549 [5] was inactive. The result with A549 [4] was Active.

Take `COc1ccc(C(O)Cn2nc(-c3ccc(Cl)cc3)cc2CO)cc1` (stereo unspecified): in the assay with A549 [1], the result was inactive. Still for that read-out and setting: in the case of `COc1ccc(C(O)Cn2nc(-c3ccccc3)cc2CO)cc1` (stereo unspecified) it was “inactive”; in that of `COc1ccc(-c2cc(CO)n(CC(O)c3ccccc3)n2)cc1` (stereo unspecified), “inactive”.

For the compound `OCc1cc(-c2ccccc2)nn1CC(O)c1ccc(Cl)cc1` (stereo unspecified), the outcome with A549 [3] and in the assay with A549 [5] was inactive. For the same compound, in the assay on A549 [4], the result was Active. As to `COc1ccc(-c2cc(CO)n(CC(O)c3ccc(OC)cc3)n2)cc1` (stereo unspecified), the result in the assay on A549 [1] was inactive. Take `OCc1cc(-c2ccc(Cl)cc2)nn1CC(O)c1ccc(Cl)cc1` (stereo unspecified): the result in the assay on A549 [3] and in the assay with A549 [5] was inactive. Further, the outcome in the assay on A549 [4] was Active. For the compound `OCc1cc(-c2ccccc2)nn1CC(O)c1ccccc1` (stereo unspecified), the result with A549 [1] was inactive.
